# Tests used:
# [1] = tested on: Staphylococcus aureus; assay: Antibacterial activity against methicillin-sensitive Staphylococcus aureus ARC516 infected in ip dosed neutropenic CD1 mouse thigh model assessed as decrease in bacterial viable counts after 24 hrs; type: functional, organism-based; settings: Thigh muscle
# [2] = tested on: Staphylococcus aureus; assay: Antimicrobial activity against Staphylococcus aureus by broth microdilution/CLSI method; type: functional
# [3] = tested on: Staphylococcus aureus; assay: Antimicrobial activity against methicillin-resistant Staphylococcus aureus by broth microdilution/CLSI method; type: functional
# [4] = tested on: Enterococcus faecalis; assay: Antimicrobial activity against Enterococcus faecalis by broth microdilution/CLSI method; type: functional
# [5] = tested on: Enterococcus faecalis; assay: Antimicrobial activity against vancomycin-resistant Enterococcus faecalis by broth microdilution/CLSI method; type: functional
# [6] = tested on: Enterococcus faecium; assay: Antimicrobial activity against Enterococcus faecium by broth microdilution/CLSI method; type: functional
# [7] = tested on: Enterococcus faecium; assay: Antimicrobial activity against vancomycin-resistant Enterococcus faecium by broth microdilution/CLSI method; type: functional
# [8] = tested on: Staphylococcus aureus; assay: Antimicrobial activity against 2 times drug resistance selected Staphylococcus aureus ARC516-1F by broth microdilution/CLSI method; type: functional
# [9] = tested on: Staphylococcus aureus; assay: Antimicrobial activity against 2 times drug resistance selected Staphylococcus aureus ARC1692-2F by broth microdilution/CLSI method; type: functional
# [10] = tested on: Staphylococcus aureus; assay: Antimicrobial activity against 2 times drug resistance selected Staphylococcus aureus ARC2381-2F by broth microdilution/CLSI method; type: functional
# [11] = tested on: Staphylococcus aureus; assay: Antimicrobial activity against Staphylococcus aureus ARC2398 by broth microdilution/CLSI method; type: functional
# [12] = tested on: Staphylococcus aureus; assay: Antimicrobial activity against 2 times drug resistance selected Staphylococcus aureus ARC2398-1F by broth microdilution/CLSI method; type: functional
# [13] = tested on: Staphylococcus aureus; assay: Antimicrobial activity against 2 times drug resistance selected Staphylococcus aureus ARC2398-2F by broth microdilution/CLSI method; type: functional
# [14] = tested on: Staphylococcus aureus; assay: Ratio of MIC for 2 times drug resistance selected Staphylococcus aureus ARC516-1F to MIC for Staphylococcus aureus ARC516; type: functional
# [15] = tested on: Staphylococcus aureus; assay: Ratio of MIC for 2 times drug resistance selected Staphylococcus aureus ARC516-2F to MIC for Staphylococcus aureus ARC516; type: functional
# [16] = tested on: Staphylococcus aureus; assay: Ratio of MIC for 2 times drug resistance selected Staphylococcus aureus ARC2381-3F to MIC for Staphylococcus aureus ARC2381; type: functional
# [17] = tested on: Staphylococcus aureus; assay: Ratio of MIC for 2 times drug resistance selected Staphylococcus aureus ARC2398-2F to MIC for Staphylococcus aureus ARC2398; type: functional
# [18] = target: Cytochrome P450 3A4 (Homo sapiens, UniProt P08684); assay: Inhibition of human CYP3A4 at 50 uM; type: ADME
# Cytochrome P450 3A4, sequence (P08684 whole entry): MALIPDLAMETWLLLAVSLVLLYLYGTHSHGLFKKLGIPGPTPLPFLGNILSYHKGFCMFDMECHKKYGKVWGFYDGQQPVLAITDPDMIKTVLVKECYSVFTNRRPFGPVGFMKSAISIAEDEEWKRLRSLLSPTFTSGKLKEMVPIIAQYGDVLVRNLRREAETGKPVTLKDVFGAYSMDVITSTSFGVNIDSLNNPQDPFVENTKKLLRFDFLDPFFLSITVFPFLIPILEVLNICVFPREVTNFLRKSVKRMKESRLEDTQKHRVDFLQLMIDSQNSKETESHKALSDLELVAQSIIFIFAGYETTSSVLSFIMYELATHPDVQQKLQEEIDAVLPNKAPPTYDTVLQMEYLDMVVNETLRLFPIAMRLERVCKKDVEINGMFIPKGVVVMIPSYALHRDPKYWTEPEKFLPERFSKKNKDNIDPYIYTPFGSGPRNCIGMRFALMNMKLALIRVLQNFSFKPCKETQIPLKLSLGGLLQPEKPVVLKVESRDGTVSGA
# [19] = target: T1, Cytochrome P450 1A2 (Homo sapiens, UniProt P05177); assay: Inhibition of human CYP1A2 at 50 uM; type: ADME
# T1 sequence (P05177 whole entry): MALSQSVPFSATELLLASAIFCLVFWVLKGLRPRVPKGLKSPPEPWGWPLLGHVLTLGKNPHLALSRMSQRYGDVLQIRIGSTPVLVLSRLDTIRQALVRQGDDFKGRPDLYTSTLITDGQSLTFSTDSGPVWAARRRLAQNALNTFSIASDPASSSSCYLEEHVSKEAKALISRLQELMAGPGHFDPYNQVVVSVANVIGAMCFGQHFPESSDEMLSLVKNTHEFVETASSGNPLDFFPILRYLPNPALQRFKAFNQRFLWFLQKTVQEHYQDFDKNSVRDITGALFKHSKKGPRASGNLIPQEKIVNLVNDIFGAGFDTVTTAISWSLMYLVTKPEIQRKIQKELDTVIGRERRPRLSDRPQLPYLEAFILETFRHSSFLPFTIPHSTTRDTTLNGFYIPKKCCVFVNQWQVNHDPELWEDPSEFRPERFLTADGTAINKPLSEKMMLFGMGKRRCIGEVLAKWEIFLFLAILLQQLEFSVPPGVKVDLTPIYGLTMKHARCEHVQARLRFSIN
# [20] = target: T2, Cytochrome P450 2C8 (Homo sapiens, UniProt P10632); assay: Inhibition of human CYP2C8 at 50 uM; type: ADME
# T2 sequence (P10632 whole entry): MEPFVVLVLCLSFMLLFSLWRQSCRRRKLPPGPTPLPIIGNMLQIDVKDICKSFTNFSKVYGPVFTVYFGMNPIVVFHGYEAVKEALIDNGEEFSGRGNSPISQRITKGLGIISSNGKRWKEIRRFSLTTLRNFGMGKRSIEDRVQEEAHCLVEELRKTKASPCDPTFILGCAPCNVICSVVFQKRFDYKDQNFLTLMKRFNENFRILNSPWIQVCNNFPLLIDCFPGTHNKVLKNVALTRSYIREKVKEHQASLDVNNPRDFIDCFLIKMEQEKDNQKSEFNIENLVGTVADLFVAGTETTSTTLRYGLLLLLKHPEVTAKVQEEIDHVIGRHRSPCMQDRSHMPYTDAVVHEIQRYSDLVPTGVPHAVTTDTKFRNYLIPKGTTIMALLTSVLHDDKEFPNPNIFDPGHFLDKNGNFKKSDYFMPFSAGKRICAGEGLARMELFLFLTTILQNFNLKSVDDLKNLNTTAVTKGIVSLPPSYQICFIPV
# [21] = target: Cytochrome P450 2C9 (Homo sapiens, UniProt P11712); assay: Inhibition of human CYP2C9 at 50 uM; type: ADME
# [22] = target: Cytochrome P450 2C19 (Homo sapiens, UniProt P33261); assay: Inhibition of human CYP2C19 at 50 uM; type: ADME
# Cytochrome P450 2C19, sequence (P33261 whole entry): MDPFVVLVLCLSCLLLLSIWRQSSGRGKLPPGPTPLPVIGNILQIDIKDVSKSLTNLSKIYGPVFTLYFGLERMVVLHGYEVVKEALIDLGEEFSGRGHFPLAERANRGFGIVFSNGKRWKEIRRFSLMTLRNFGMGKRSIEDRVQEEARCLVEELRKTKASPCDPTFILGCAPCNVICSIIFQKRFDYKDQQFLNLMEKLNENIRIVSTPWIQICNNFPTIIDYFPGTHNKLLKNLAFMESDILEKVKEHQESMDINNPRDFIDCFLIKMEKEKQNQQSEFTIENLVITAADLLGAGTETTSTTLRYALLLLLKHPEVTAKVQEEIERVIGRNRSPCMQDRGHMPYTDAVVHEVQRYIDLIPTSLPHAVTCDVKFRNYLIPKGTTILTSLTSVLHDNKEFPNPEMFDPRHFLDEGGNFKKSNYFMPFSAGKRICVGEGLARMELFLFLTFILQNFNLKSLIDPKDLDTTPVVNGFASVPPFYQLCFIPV
# [23] = target: T3, ATP-binding cassette sub-family C member 2 (Homo sapiens, UniProt Q92887); assay: Stimulation of ATPase activity of human MRP2 assessed as inorganic phosphate
# T3 sequence (Q92887 whole entry): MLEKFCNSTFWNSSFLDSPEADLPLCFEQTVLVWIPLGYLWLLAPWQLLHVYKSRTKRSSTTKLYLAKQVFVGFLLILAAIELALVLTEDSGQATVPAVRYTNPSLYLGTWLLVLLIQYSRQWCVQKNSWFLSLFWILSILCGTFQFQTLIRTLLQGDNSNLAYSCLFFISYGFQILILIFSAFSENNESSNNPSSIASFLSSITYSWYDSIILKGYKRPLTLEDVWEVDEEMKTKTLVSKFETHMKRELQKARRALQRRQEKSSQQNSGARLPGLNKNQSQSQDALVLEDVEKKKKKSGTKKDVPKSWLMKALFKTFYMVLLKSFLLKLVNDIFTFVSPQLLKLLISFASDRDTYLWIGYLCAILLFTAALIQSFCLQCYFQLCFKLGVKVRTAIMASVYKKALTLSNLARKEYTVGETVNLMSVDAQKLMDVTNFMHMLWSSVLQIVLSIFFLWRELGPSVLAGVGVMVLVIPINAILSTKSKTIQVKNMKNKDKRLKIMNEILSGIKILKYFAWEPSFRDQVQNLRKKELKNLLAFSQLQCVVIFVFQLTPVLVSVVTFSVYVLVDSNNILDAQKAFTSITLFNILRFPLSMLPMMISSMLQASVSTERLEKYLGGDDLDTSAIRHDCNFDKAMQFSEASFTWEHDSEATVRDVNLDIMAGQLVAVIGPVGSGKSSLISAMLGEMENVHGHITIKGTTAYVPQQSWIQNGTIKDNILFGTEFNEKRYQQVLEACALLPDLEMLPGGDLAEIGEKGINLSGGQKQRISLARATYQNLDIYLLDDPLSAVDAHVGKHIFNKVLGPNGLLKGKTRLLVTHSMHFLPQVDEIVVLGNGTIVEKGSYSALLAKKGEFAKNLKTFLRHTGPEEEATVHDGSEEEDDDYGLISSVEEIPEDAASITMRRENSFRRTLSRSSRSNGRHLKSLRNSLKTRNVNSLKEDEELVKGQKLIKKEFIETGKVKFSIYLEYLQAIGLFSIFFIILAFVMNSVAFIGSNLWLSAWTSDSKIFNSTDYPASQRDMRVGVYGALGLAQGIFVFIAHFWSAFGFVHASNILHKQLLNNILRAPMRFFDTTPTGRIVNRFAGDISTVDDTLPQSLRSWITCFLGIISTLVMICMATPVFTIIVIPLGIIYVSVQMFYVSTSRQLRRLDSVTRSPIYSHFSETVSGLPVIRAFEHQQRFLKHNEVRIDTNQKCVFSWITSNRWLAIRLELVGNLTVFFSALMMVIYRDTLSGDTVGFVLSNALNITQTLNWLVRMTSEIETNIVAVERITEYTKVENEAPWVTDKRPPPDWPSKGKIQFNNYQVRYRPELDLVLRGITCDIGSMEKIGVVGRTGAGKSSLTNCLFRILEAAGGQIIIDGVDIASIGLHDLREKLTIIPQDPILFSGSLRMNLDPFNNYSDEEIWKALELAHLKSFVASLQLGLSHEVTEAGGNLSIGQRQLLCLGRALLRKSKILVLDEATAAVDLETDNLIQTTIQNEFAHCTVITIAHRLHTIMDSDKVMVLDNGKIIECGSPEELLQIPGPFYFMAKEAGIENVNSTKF
# [24] = target: T3, ATP-binding cassette sub-family C member 2; assay: Inhibition of ATPase activity of human MRP2 assessed as inorganic phosphate
# [25] = target: ATP-binding cassette sub-family C member 2 (Rattus norvegicus, UniProt Q63120); assay: Inhibition of ATPase activity of rat Mrp2 assessed as inorganic phosphate
# ATP-binding cassette sub-family C member 2 (Rattus norvegicus, UniProt Q63120), sequence (Q63120 whole entry): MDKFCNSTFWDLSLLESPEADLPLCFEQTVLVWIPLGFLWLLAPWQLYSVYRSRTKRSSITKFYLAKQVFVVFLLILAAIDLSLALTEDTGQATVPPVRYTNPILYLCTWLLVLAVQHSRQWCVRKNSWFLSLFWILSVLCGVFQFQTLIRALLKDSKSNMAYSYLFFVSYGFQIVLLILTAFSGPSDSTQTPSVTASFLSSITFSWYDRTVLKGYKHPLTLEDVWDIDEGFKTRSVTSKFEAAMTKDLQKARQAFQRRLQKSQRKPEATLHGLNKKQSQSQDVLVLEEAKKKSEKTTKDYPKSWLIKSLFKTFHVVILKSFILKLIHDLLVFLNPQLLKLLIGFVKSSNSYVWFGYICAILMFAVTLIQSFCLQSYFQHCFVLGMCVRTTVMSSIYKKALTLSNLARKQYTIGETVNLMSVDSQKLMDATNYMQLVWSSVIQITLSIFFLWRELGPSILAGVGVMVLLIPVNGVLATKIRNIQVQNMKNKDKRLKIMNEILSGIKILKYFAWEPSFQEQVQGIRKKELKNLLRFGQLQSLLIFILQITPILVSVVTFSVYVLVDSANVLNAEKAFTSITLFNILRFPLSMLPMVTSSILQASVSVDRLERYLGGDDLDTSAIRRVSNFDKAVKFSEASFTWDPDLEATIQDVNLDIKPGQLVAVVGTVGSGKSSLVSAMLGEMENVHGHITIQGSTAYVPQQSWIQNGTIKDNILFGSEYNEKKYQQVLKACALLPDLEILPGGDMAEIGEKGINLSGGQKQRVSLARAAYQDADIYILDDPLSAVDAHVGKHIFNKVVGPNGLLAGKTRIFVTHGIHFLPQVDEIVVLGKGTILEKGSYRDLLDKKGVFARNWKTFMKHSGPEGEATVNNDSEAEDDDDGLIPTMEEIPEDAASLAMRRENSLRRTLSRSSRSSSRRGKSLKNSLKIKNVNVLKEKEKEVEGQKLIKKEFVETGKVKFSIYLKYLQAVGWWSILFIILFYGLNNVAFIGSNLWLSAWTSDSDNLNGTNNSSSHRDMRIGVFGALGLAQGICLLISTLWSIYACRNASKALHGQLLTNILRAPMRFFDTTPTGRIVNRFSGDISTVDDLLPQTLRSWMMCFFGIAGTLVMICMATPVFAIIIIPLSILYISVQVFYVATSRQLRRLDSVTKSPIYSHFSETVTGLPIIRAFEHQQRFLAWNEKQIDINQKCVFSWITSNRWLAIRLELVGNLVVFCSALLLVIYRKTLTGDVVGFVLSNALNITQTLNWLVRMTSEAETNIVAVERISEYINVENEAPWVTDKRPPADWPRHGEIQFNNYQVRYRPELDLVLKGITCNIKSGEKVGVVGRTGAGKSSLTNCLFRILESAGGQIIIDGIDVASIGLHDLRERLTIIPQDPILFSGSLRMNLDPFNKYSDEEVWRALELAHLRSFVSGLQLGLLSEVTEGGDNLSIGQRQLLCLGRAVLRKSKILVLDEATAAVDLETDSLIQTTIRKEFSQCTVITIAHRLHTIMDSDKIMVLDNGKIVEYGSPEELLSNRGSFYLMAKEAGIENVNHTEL
# [26] = target: DNA gyrase subunit B (Staphylococcus aureus, UniProt P0A0K8); assay: Inhibition of ATPase activity of Staphylococcus aureus GyrB
# DNA gyrase subunit B, sequence (P0A0K8 whole entry): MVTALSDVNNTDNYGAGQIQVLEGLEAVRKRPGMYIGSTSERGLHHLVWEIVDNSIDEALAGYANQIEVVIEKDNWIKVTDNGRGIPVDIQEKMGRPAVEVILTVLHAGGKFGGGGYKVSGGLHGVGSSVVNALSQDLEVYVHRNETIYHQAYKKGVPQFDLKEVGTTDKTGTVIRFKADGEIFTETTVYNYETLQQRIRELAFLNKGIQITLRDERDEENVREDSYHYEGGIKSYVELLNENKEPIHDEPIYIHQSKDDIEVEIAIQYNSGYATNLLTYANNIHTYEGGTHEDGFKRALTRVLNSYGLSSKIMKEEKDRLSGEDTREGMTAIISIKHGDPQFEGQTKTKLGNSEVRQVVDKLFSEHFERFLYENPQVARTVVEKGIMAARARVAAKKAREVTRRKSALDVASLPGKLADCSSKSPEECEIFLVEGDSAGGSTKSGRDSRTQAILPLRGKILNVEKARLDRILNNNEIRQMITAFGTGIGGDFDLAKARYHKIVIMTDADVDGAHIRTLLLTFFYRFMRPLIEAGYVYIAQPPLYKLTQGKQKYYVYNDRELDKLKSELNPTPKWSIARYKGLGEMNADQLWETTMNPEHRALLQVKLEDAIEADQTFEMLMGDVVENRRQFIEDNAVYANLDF
# How it was run: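 IC50 was determined against S. aureus GyrB in the routine screening assay. The enzyme concentration limits resolution below 10 nM.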
# [27] = tested on: Streptococcus pneumoniae; assay: Antibacterial activity against Streptococcus pneumoniae by broth microdilution/CLSI method; type: functional; settings: Streptococcus pneumoniae; read-out: MIC
# [28] = tested on: Streptococcus pyogenes; assay: Antimicrobial activity against Streptococcus pyogenes by broth microdilution/CLSI method; type: functional
# [29] = tested on: Staphylococcus aureus; assay: Antimicrobial activity against methicillin-sensitive Staphylococcus aureus by broth microdilution/CLSI method; type: functional; settings: Staphylococcus aureus; read-out: MIC
# [30] = tested on: Staphylococcus aureus; assay: Antimicrobial activity against methicillin, quinolone-resistant Staphylococcus aureus by broth microdilution/CLSI method; type: functional; settings: Staphylococcus aureus; read-out: MIC
# [31] = tested on: Escherichia coli; assay: Antimicrobial activity against wild-type Escherichia coli Eco523 by broth microdilution/CLSI method; type: functional; settings: Escherichia coli, Eco523; read-out: MIC
# [32] = Percentage unbound in human plasma; type: ADME, cell-free
# [33] = Solubility of the compound; type: physicochemical
# [34] = Clearance in rat at 10 mg/kg, iv; type: ADME, organism-based; design: dose 10 mg/kg, route intravenous; settings: in vivo
# [35] = Dissociation constant, pKa of the compound; type: physicochemical
# [36] = Clearance in CD1 mouse at 10 mg/kg, iv; type: ADME, organism-based; design: dose 10 mg/kg, route intravenous; settings: in vivo
# [37] = Bioavailability in Wistar rat at 10 mg/kg, […]; type: ADME, organism-based; settings: in vivo
smiles,measurement,setting,value
COC[C@H](C)NC(=O)c1nc(N2CC[C@@H](NC(=O)c3[nH]c(C)c(Cl)c3Cl)[C@@H](OC)C2)sc1C(=O)O [AZD-5099],inhibition,[1],Dose-dependent effect
same,MIC90,[2],0.06 µg/mL
same,MIC90,[3],0.06 µg/mL
same,MIC90,[4],0.015 µg/mL
same,MIC90,[5],0.015 µg/mL
same,MIC90,[6],0.06 µg/mL
same,MIC90,[7],0.06 µg/mL
same,MIC,[8],0.25 µg/mL
same,MIC,[9],0.5 µg/mL
same,MIC,[10],0.13 µg/mL
same,MIC,[11],0.03 µg/mL
same,MIC,[12],0.5 µg/mL
same,MIC,[13],0.5 µg/mL
same,Ratio,[14],16
same,Ratio,[15],16
same,Ratio,[16],8
same,Ratio,[17],16
same,inhibition (INH),[18],Not Active
same,inhibition (INH),[19],Not Active
same,inhibition (INH),[20],Not Active
same,inhibition (INH),[21],Not Active
same,inhibition (INH),[22],Not Active
same,EC50,[23],> 200 µM
same,IC50,[24],59 µM
same,IC50,[25],200 µM
same,IC50,[26],< 0.01 µM
same,MIC,[27],0.016 µg/mL
same,MIC,[28],0.014 µg/mL
same,MIC,[29],0.036 µg/mL
same,MIC,[30],0.057 µg/mL
same,MIC,[31],24 µg/mL
same,fraction unbound,[32],0.025
same,solubility,[33],960 µM
same,clearance,[34],14 mL/min/kg
same,pKa,[35],4.2
same,clearance,[36],10 mL/min/kg
same,bioavailability,[37],81%

# From ChEMBL document CHEMBL3352173, “Optimization of pyrrolamide topoisomerase II inhibitors toward identification of an antibacterial clinical candidate (AZD5099)” (J Med Chem, 2014)
